Results on one compound are retold here after ChEMBL document CHEMBL1157852, “Modulation of doxorubicin activity in cancer cells by conjugation with fatty acyl and terpenyl hydrazones” (Eur J Med Chem, 2010).

Experiment [1] relates to HL-60. Briefly: Cytotoxicity against human HL60 cells after 48 hrs by MTT assay. The format is functional, cell-based. The note with it: HL-60, 48 h. The gist of the method:
(§1)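 MTT assay. Cells seeded and cultured 24 h, then exposed to compound for 24, 48 or 72 h. MTT added to a final 0.05% (HL-60, 518A2) or 0.1% (KB-V1, MCF-7) for 2 h. Formazan dissolved in 10% SDS/DMSO with 0.6% acetic acid; absorbance read at 570 nm against 630 nm background. Viability taken relative to untreated controls (100%). IC50 from concentration-response curves, mean ± SD of four independent experiments.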

Experiment [2] has as its system HL-60. Briefly: Cytotoxicity against human HL60 cells after 72 hrs by MTT assay. The conditions noted are these: HL-60, 72 h. Type of experiment: functional, cell-based. In outline: as §1
Experiment [3] is described as follows: Cytotoxicity against human vinblastine-resistant KBV1 cells after 24 hrs by MTT assay. The conditions noted are these: KB-V1, 24 h. Type of experiment: functional, cell-based. The gist of the method: as §1
The nature of experiment [4]: Cytotoxicity against human vinblastine-resistant KBV1 cells after 48 hrs by MTT assay. Type of experiment: functional, cell-based. The conditions noted are these: KB-V1, 48 h. In outline:
as §1

The nature of experiment [5]: Cytotoxicity against human vinblastine-resistant KBV1 cells after 72 hrs by MTT assay. Type of experiment: functional, cell-based. The note with it: KB-V1, 72 h. The gist of the method:
as §1

The next experiment deals with MCF7. The experiment can be described thus: Cytotoxicity against human topotecan-resistant MCF7 cells after 24 hrs by MTT assay. The format is functional, cell-based. The conditions noted are these: MCF7, 24 h. The gist of the method: as §1
Experiment [6] can be described thus: Cytotoxicity against human doxorubicin-resistant KBV1 cells by MTT assay. Type of experiment: functional, KB-V1.
For experiment [7], the system named is HL-60. Briefly: Induction of apoptosis in human HL60 cells assessed as DNA ladder formation at 5 uM after 24 hrs by agarose gel electrophoresis. The format is functional, cell-based. In outline:
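HL-60 cells incubated with 5 µM compound for 24 h, then examined for DNA ladder patterns.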

The subject of experiment [8] is HL-60. The experiment can be described thus: Induction of apoptosis in human HL60 cells assessed as increase of caspase 3 activity at 5 uM after 4 hrs by luminometric assay. The format is functional, cell-based. The gist of the method: (§2)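 HL-60 and 518A2 cells treated with 5 µM compound and sampled at intervals from 1 to 24 h. Lysed in 50 mM Tris-HCl pH 7.4, 150 mM NaCl, 1% Triton X-100 with protease inhibitors for 15 min at 4 °C, spun at 800 g. Protein measured by Bradford. Caspase-3/7, -8 and -9 activities read with luminogenic peptide substrates; reported as relative luminescence.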

The test system of experiment [9] is 518A2. Briefly: Induction of apoptosis in human 518A2 cells assessed as increase of caspase 9 activity at 5 uM after 8 to 12 hrs by luminometric assay. The format is functional, cell-based. In outline: as §2
Experiment [10] relates to 518A2. The experiment can be described thus: Induction of apoptosis in human 518A2 cells assessed as increase of ratio of Bax to Bcl-2 mRNA expression at 5 uM after 6 to 18 hrs by RT-PCR analysis. Type of experiment: functional, cell-based. In outline: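 518A2 cells exposed to 5 µM compound for 6 h or 18 h. bax and bcl-2 mRNA quantified by real-time PCR, normalised to GAPDH, and expressed as the bax/bcl-2 ratio.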

In experiment [11] the test system is HL-60. The experiment can be described thus: Cytotoxicity against human HL60 cells assessed as increase in ROS production at 5 uM after 72 hrs by NBT reduction assay relative to control. The format is functional. In outline: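 NBT assay. HL-60 cells (0.5×10⁶/mL) or trypsinised 518A2 cells (5×10⁴/mL) pre-incubated 24 h at 37 °C, then given compound at a final 5 µM for 24 or 72 h. Medium removed; cells incubated with 0.1% NBT for 1 h (HL-60) or 4 h (518A2). Diformazan dissolved in 2 M KOH/DMSO; A630 read against 405 nm. Given as % of untreated controls; double quadruplicates.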

pIC50: −log10 of the molar value. Active and inactive are the calls of the source. The calls are words filed in the database; no cut-off is given here.

With `COc1cccc2c1C(=O)c1c(O)c3c(c(O)c1C2=O)C[C@@](O)(/C(CO)=N/NC(=O)CCCCCCCCCCC(=O)O[C@@H]1C[C@H](C)CC[C@H]1C(C)C)C[C@@H]3O[C@H]1C[C@H](N)[C@H](O)[C@H](C)O1.Cl`, the negative-log IC50 (pIC50) is 6.60 in the experiment with HL-60 [1]; 6.96 with HL-60 [2]; 4.52 in experiment [3]; 4.77 in [4]; 5.06 in [5]; 5.15 in the experiment on MCF7. The Activity in experiment [6] was determined as 200 nM; in the experiment with HL-60 [11] it was 5.9%. For the same compound, the outcome in the experiment on HL-60 [7], in the experiment on HL-60 [8], in the experiment with 518A2 [9] and with 518A2 [10] was Active.
